Laboratory results: ChEMBL document CHEMBL4229344 (Eur J Med Chem, 2018)
Calls of active or inactive are those of the source. The calls are words filed in the database; no cut-off is given here.

How the values were obtained:
[1] = molecular target: Calcium/calmodulin-dependent protein kinase type IV (Homo sapiens) (UniProt Q16566); test: Binding affinity to wild-type human partial length CAMK4 (A22 to A322 residues) expressed in bacterial expression system assessed as residual binding level at 1 uM by Kinomescan method relative to control
Sequence of Calcium/calmodulin-dependent protein kinase type IV (Homo sapiens) (Q16566 whole entry, the tested form may be a part): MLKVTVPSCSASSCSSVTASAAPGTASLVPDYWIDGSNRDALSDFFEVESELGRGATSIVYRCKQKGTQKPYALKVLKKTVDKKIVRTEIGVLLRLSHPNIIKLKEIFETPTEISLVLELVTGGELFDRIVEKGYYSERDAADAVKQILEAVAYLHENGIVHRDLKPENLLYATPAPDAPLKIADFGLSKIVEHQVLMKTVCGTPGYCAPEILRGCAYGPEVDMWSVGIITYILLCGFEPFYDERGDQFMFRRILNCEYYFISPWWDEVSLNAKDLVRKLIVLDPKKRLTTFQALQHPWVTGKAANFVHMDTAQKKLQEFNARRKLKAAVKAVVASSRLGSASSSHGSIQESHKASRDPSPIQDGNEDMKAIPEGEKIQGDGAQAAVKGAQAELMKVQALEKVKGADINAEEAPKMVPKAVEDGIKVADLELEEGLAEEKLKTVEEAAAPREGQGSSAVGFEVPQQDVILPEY

[2] = molecular target: Rho-associated protein kinase 1 (Homo sapiens) (UniProt Q13464); test: Binding affinity to wild-type human partial length ROCK1 (M1 to R415 residues) expressed in mammalian expression system assessed as residual binding level at 1 uM by Kinomescan method relative to control
[3] = molecular target: Ephrin type-A receptor 6 (Homo sapiens) (UniProt Q9UF33); test: Binding affinity to wild-type human partial length EPHA6 (Y700 to E1046 residues) expressed in bacterial expression system assessed as residual binding level at 1 uM by Kinomescan method relative to control
Summary of the method: (§1)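 Kinome-wide competition binding screen against a panel of 468 purified kinases/mutants, with the test compound at a single concentration of 1 μM. Read-out is the relative binding activity of each kinase in the presence of compound.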

[4] = molecular target: Receptor tyrosine-protein kinase erbB-3 (Homo sapiens) (UniProt P21860); test: Binding affinity to wild-type human partial length ERBB3 (G684 to A987 residues) expressed in mammalian expression system assessed as residual binding level at 1 uM by Kinomescan method relative to control
[5] = molecular target: Tyrosine-protein kinase ITK/TSK (Homo sapiens) (UniProt Q08881); test: Binding affinity to wild-type human partial length ITK (R335 to L620 residues) expressed in bacterial expression system assessed as residual binding level at 1 uM by Kinomescan method relative to control
Sequence of Tyrosine-protein kinase ITK/TSK (Homo sapiens) (Q08881 whole entry, the tested form may be a part): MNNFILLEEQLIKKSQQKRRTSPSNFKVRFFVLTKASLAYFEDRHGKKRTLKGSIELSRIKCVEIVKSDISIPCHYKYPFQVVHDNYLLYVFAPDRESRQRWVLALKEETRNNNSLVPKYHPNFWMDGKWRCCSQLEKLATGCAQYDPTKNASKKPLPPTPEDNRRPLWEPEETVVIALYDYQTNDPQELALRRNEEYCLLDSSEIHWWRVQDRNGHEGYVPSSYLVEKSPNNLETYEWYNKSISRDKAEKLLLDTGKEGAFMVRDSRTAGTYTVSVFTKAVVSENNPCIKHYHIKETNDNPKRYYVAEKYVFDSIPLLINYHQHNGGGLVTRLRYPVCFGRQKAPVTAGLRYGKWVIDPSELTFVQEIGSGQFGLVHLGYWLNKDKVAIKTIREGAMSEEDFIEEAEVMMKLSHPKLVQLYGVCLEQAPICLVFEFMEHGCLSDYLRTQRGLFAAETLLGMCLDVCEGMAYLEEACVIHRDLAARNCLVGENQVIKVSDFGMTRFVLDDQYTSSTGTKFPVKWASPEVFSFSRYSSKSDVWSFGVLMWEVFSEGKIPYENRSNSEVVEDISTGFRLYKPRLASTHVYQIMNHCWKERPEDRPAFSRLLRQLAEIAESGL

[6] = test system: Tyrosine-protein kinase ABL1 (Homo sapiens), P00519 [F317L]; test: Binding affinity to human phosphorylated ABL1 F317L mutant (S229 to K512 residues) expressed in mammalian expression system assessed as residual binding level at 1 uM by Kinomescan method relative to control
Sequence of Tyrosine-protein kinase ABL1 (Homo sapiens), P00519 [F317L] (P00519 whole entry F317L, the tested form may be a part): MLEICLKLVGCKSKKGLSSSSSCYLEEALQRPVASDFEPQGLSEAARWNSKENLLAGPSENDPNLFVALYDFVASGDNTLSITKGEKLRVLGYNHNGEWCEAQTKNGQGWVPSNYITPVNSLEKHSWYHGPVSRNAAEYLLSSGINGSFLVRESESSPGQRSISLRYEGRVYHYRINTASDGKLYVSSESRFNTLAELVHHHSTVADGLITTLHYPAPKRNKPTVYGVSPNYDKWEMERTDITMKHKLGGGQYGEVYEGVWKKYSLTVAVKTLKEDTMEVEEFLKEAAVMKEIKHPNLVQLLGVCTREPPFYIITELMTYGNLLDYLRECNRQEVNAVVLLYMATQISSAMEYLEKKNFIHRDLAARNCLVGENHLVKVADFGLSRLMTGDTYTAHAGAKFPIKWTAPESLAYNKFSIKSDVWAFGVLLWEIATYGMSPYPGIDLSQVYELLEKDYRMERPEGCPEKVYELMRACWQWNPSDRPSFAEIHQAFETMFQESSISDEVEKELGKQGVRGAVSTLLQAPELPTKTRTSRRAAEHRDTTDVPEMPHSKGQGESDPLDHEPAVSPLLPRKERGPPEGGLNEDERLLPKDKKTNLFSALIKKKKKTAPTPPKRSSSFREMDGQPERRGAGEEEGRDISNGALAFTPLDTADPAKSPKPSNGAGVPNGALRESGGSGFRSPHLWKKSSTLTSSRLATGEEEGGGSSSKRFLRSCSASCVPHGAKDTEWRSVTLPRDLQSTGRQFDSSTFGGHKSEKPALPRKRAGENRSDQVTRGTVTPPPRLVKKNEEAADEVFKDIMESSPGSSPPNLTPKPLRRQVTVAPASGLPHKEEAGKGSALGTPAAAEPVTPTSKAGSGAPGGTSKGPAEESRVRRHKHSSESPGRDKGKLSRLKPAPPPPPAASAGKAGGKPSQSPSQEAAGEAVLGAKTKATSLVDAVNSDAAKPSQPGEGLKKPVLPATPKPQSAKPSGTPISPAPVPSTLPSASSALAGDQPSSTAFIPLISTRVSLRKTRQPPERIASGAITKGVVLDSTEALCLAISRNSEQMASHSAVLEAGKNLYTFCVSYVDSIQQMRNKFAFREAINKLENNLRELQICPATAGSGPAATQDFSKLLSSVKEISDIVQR
Summary of the method: (§2)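 Single-concentration (1 μM) competition-binding screen run by KINOMEscan against a panel of 468 purified kinases and mutants. The read-out is the relative binding activity of the test compound to each kinase.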

[7] = molecular target: Serine/threonine-protein kinase 32C (Homo sapiens) (UniProt Q86UX6); test: Binding affinity to wild-type human partial length YANK3 (M68 to G486 residues) expressed in bacterial expression system assessed as residual binding level at 1 uM by Kinomescan method relative to control
[8] = molecular target: Serine/threonine-protein kinase D1 (Homo sapiens) (UniProt Q15139); test: Binding affinity to wild-type human partial length PRKD1 (G551 to E870 residues) expressed in bacterial expression system assessed as residual binding level at 1 uM by Kinomescan method relative to control
Summary of the method: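 KINOMEscan competition binding against a panel of 468 purified kinases/mutants, compound tested at 1 μM; readout is relative binding activity versus control.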

[9] = molecular target: TGF-beta receptor type-1 (Homo sapiens) (UniProt P36897); test: Binding affinity to wild-type human partial length TGFBR1 (D179 to M503 residues) expressed in bacterial expression system assessed as residual binding level at 1 uM by Kinomescan method relative to control
[10] = molecular target: T1, Platelet-derived growth factor receptor alpha (Homo sapiens, UniProt P16234); test: Inhibition of PDGFRalpha in human EOL-1 cells assessed as decrease in STAT3 phosphorylation at Y705 residue up to 300 nM after 2 hrs by Western blot analysis; type: cell-based
T1 sequence (P16234 whole entry, the tested form may be a part): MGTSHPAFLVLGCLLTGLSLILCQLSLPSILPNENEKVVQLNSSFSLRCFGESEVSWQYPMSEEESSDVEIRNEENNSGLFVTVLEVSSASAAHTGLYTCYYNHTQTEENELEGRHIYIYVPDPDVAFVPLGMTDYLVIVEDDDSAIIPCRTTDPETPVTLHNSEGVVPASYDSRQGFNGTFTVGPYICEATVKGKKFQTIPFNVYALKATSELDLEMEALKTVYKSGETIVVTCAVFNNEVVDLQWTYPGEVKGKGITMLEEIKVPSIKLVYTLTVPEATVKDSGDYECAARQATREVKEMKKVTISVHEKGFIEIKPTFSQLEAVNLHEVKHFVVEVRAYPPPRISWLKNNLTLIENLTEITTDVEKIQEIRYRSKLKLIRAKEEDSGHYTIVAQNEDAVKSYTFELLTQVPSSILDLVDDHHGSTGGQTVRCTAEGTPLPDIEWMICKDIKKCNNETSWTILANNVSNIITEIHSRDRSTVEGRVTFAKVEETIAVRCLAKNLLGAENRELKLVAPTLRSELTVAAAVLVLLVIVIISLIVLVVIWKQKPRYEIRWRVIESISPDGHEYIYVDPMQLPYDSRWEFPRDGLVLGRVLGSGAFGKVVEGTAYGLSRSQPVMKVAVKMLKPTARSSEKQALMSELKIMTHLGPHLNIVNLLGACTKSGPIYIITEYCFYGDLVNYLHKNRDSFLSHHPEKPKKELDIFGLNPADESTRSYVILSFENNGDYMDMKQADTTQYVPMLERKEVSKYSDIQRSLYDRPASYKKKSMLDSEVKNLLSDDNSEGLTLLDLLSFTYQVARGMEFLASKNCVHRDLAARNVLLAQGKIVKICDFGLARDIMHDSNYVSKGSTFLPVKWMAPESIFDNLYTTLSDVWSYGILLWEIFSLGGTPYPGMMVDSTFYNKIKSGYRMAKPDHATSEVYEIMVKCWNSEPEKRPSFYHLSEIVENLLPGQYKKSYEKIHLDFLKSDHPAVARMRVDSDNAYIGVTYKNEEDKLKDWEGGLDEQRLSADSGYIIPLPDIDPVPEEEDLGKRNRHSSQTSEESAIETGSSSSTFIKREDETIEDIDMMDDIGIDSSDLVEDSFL

[11] = molecular target: Atypical kinase COQ8B, mitochondrial (Homo sapiens) (UniProt Q96D53); test: Binding affinity to wild-type human full length ADCK4 (M1 to S544 residues) expressed in bacterial expression system assessed as residual binding level at 1 uM by Kinomescan method relative to control
Summary of the method: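 KINOMEscan competition binding against 468 purified kinases/mutants, test compound at 1 µM; residual binding relative to control.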

[12] = molecular target: Epidermal growth factor receptor (Homo sapiens) (UniProt P00533); test: Binding affinity to human partial length EGFR S752-I759del mutant expressed in bacterial expression system assessed as residual binding level at 1 uM by Kinomescan method relative to control
Summary of the method: (§3)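 Kinome-wide single-concentration binding screen (KINOMEscan) at 1 μM against a panel of 468 purified kinases and mutants. Read-out is relative binding of each kinase compared with control. Selectivity across the panel was summarised as an S(10) score.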

[13] = molecular target: Casein kinase I isoform alpha (Homo sapiens) (UniProt P48729); test: Binding affinity to wild-type human partial length CSNK1A1 (M1 to L450 residues) expressed in mammalian expression system assessed as residual binding level at 1 uM by Kinomescan method relative to control; summary of the method: as §1
[14] = molecular target: Protein-tyrosine kinase 6 (Homo sapiens) (UniProt Q13882); test: Binding affinity to wild-type human partial length BRK (L166 to T451 residues) expressed in bacterial expression system assessed as residual binding level at 1 uM by Kinomescan method relative to control
Summary of the method: (§4)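 Single-concentration KINOMEscan (DiscoverX) binding screen at 1 μM against a panel of 468 purified kinases and mutants. The read-out is binding relative to control.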

[15] = molecular target: Casein kinase II subunit alpha (Homo sapiens) (UniProt P68400); test: Binding affinity to wild-type human full length CSNK2A1 (M1 to Q391 residues) expressed in mammalian expression system assessed as residual binding level at 1 uM by Kinomescan method relative to control; summary of the method: as §2
Sequence of Casein kinase II subunit alpha (Homo sapiens) (P68400 whole entry, looked up, the tested form may be a part): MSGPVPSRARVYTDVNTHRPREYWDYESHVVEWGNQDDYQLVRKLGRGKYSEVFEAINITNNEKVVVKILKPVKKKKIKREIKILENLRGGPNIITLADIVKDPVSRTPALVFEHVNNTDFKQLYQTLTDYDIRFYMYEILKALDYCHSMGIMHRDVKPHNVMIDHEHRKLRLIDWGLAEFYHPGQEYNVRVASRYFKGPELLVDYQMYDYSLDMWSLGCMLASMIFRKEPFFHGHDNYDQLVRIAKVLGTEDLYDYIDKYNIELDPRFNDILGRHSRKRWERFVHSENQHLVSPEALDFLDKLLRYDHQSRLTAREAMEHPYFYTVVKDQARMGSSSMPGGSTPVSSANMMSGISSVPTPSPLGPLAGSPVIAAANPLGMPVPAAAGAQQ

[16] = test system: Epidermal growth factor receptor (Homo sapiens), P00533 [T790M]; test: Binding affinity to human partial length EGFR T790M mutant (R669 to G1022 residues) expressed in mammalian expression system assessed as residual binding level at 1 uM by Kinomescan method relative to control; summary of the method: as §3
[17] = molecular target: Bone morphogenetic protein receptor type-1A (Homo sapiens) (UniProt P36894); test: Binding affinity to wild-type human partial length BMPR1A (Q214 to I532 residues) expressed in bacterial expression system assessed as residual binding level at 1 uM by Kinomescan method relative to control; summary of the method: as §4
[18] = molecular target: T1, Platelet-derived growth factor receptor alpha; test: Inhibition of PDGF-induced PDGFRalpha autophosphorylation at Y1018 residue in human NCI-H1703 cells after 2 hrs in presence of PDGF-AA by Western blot analysis; type: cell-based
[19] = test system: Phosphatidylinositol 4,5-bisphosphate 3-kinase catalytic subunit alpha isoform (Homo sapiens), P42336 [C420R]; test: Binding affinity to human partial length PIK3CA C420R mutant (R108 to N1068 residues) expressed in mammalian expression system assessed as residual binding level at 1 uM by Kinomescan method relative to control; summary of the method: as §3
Sequence of Phosphatidylinositol 4,5-bisphosphate 3-kinase catalytic subunit alpha isoform (Homo sapiens), P42336 [C420R] (P42336 whole entry C420R, the tested form may be a part, canonical isoform): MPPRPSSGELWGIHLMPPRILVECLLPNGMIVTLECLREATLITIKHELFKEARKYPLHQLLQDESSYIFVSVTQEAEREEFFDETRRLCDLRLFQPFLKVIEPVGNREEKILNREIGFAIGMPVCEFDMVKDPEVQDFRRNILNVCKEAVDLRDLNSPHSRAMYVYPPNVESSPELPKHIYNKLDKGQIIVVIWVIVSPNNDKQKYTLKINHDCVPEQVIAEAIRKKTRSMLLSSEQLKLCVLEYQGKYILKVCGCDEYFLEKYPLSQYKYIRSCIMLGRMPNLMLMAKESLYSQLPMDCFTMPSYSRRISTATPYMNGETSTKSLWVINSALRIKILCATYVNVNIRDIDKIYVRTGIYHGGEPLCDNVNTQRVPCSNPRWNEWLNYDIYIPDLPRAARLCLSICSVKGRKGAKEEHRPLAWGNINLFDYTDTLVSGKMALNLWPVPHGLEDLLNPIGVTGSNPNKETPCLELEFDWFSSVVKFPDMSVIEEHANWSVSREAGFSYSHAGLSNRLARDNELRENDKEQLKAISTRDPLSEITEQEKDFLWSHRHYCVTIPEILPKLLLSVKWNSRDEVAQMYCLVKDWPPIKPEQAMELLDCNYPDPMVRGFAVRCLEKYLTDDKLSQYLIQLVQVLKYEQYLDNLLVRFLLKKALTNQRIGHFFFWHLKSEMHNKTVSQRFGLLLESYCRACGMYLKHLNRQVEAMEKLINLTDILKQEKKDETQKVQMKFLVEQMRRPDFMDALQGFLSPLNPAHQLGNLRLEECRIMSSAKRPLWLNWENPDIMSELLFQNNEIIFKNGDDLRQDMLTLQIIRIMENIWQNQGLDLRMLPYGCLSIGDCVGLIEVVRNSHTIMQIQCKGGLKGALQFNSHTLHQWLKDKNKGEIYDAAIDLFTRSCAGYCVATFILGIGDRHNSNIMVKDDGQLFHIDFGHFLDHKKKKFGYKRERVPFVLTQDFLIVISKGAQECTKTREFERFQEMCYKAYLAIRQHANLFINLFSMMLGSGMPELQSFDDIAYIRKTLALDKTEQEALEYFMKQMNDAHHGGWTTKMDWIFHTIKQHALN

[20] = MRT (0 to t) in Sprague-Dawley rat at 1 mg/kg, iv; type: ADME, organism-based; details: in vivo
[21] = test system: EOL1; test: Antiproliferative activity against human EOL-1 cells after 72 hrs by CellTiter-Glo or CCK-8 assay; type: functional; details: EOL1, 72 h
Summary of the method: (§5)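 Cells in RPMI 1640 with 10% FBS at 37 °C, 5% CO2, seeded at 1–3 × 10^4 cells/mL with serial compound dilutions for 72 h. Viability read by CellTiter-Glo luminescence or CCK-8 absorbance (450/655 nm), normalized to DMSO control.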

[22] = test system: NCI-H1703; test: Antiproliferative activity against human NCI-H1703 cells after 72 hrs by CellTiter-Glo or CCK-8 assay; type: functional; details: NCI-H1703, 72 h; summary of the method: as §5

Cc1ccc(NC(=O)c2ccc(CN(CCN(C)C)C(=O)c3cccnc3)cc2)cc1Nc1nccc(-c2cccnc2)n1
Activity [1]: 98%
Activity [2]: 100%
Activity [3]: 92%
Activity [4]: 95%
Activity [5]: 100%
Activity [6]: 87%
Activity [7]: 96%
Activity [8]: 75%
Activity [9]: 100%
inhibition [10]: Active
Activity [11]: 94%
Activity [12]: 90%
Activity [13]: 87%
Activity [14]: 81%
Activity [15]: 81%
Activity [16]: 100%
Activity [17]: 100%
inhibition [18]: Dose-dependent effect
Activity [19]: 93%
MRT last [20]: 53.5 min
GI50 [21]: < 1 nM
GI50 [22]: 5.37 µM
